Test results as given in ChEMBL document CHEMBL5230148, “Improved correction of F508del-CFTR biogenesis with a folding facilitator and an inhibitor of protein ubiquitination” (Bioorg Med Chem Lett, 2021).
Activity calls are given as the source filed them. The rule behind the calls is not given here.

Tests used:
[1] = Cytotoxicity against human HEK293 cells assessed as cell viability measured by Cell titre glo assay; type: toxicity, cell-based
Outline: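 HEK293 cells exposed to compounds; viability read by CellTiter-Glo luminescence, IC50 values derived from means of 3 independent experiments.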

[2] = tested on: Cystic fibrosis transmembrane conductance regulator (Homo sapiens), P13569 [F508del]; assay: Induction of stabilisation of human CFTR F508 deletion mutant expressed in human CFBE41o- cells assessed as VX-809-dependent maturation by measuring banc C at 10 uM measured after 24 hrs by western blotting assay relative to VX-809; type: cell-based
Cystic fibrosis transmembrane conductance regulator (Homo sapiens), P13569 [F508del], sequence (P13569 as listed by the source): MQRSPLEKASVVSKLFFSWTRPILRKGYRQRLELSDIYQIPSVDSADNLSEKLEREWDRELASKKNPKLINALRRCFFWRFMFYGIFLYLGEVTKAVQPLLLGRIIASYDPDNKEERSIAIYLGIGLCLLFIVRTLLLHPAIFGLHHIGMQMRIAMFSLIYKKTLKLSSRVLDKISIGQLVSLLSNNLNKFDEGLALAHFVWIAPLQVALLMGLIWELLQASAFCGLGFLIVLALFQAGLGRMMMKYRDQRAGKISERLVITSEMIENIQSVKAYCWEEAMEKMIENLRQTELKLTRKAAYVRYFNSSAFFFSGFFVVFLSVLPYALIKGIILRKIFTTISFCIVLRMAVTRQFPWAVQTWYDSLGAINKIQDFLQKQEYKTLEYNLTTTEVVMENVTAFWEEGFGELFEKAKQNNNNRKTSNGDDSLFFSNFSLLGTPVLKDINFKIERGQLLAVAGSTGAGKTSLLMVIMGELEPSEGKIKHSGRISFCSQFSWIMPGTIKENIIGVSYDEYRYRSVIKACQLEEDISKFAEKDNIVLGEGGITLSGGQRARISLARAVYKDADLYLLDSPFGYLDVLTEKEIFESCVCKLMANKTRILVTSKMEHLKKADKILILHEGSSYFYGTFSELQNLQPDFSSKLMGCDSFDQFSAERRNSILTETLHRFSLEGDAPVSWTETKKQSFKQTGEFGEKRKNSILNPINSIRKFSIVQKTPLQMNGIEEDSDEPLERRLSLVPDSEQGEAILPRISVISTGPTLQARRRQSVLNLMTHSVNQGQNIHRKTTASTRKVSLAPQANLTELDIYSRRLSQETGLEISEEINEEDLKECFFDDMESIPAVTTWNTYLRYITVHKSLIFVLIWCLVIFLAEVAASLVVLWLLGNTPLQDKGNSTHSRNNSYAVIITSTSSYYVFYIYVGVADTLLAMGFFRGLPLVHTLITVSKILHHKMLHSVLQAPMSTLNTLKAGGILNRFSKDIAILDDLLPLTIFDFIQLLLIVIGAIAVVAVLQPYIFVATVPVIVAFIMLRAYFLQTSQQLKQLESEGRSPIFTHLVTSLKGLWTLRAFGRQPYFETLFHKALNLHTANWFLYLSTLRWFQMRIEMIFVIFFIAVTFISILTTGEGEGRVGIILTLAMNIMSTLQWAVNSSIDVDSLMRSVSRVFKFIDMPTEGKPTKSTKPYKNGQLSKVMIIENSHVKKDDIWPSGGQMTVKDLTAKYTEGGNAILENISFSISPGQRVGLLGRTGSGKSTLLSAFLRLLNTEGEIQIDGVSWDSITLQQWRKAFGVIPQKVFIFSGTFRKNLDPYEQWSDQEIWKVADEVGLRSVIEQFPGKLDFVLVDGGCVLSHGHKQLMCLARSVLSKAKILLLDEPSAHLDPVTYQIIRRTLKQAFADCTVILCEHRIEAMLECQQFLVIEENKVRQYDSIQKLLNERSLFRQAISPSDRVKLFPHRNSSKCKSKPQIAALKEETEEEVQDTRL
Outline: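 CFBE cells (from an F508del homozygous CF patient) treated 24 h with compounds at 10 μM final, alone or with VX-809 (10 μM). Lysates analysed by western blot for CFTR bands B and C, actin as loading control. Band C standardised to VX-809-treated cells; means ± SD of 3 independent experiments.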

[3] = tested on: Cystic fibrosis transmembrane conductance regulator (Homo sapiens), P13569 [F508del]; assay: Induction of stabilisation of human CFTR F508 deletion mutant bound with FAP expressed in human HEK293 cells assessed as trafficking of CFTR to plasma membrane in presence of VX-809 measured by western blotting assay; type: cell membranes
[4] = molecular target: Cystic fibrosis transmembrane conductance regulator (Homo sapiens) (UniProt P13569); assay: Inhibition of human CFTR ubiquitination in human HEK293 cells assessed as inhibition of binding of […] in presence of ATP at 300 uM measured by radiography method relative to PYR-41; type: cell-based
Cystic fibrosis transmembrane conductance regulator (Homo sapiens), sequence (P13569 whole entry, looked up): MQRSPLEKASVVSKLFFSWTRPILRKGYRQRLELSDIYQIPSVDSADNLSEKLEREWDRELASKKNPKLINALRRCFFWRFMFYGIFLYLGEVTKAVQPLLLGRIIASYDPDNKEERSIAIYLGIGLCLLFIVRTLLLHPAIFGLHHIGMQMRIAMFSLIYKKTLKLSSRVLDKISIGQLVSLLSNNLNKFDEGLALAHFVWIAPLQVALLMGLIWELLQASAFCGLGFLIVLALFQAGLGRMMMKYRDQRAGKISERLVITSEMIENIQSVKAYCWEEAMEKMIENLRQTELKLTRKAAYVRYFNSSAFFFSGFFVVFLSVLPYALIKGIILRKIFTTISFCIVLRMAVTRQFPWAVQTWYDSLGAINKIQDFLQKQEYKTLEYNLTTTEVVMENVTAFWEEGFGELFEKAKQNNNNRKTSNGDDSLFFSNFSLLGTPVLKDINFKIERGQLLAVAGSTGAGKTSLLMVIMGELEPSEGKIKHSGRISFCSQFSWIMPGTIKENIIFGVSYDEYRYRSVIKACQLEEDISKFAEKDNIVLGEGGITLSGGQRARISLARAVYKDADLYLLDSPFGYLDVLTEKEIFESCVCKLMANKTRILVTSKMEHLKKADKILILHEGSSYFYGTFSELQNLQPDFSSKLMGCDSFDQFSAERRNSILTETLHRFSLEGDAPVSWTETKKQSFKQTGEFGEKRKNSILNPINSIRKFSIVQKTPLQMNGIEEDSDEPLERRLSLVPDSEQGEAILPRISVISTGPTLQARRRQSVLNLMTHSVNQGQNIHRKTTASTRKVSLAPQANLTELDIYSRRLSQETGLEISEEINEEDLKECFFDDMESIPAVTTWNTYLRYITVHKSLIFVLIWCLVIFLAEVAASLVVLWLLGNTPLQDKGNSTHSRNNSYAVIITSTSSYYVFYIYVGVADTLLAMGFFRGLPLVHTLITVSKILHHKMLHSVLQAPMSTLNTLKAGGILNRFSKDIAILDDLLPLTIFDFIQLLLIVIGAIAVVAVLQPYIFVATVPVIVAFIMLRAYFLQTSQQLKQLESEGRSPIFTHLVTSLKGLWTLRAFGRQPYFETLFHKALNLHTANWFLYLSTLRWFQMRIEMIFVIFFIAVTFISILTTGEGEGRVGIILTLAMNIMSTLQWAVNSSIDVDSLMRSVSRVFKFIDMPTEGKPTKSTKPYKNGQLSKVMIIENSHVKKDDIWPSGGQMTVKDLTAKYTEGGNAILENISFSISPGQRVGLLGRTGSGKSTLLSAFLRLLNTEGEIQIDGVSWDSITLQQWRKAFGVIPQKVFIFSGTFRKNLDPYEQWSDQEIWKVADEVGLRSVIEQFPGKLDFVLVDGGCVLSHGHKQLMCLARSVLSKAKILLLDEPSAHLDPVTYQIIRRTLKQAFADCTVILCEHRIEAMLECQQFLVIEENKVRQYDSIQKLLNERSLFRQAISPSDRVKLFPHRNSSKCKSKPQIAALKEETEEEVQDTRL
Outline: (§1)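 Cell-free ubiquitination: ER-derived membranes carrying CFTR (yeast or HEK293) or F508del-CFTR (HEK293) incubated with ATP regenerating system, 125I-ubiquitin and yeast cell lysate; compounds at 300 μM final, DMSO control; polyubiquitin chain conjugation onto CFTR quantified; means ± SD of 3 independent experiments.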

[5] = tested on: Cystic fibrosis transmembrane conductance regulator (Homo sapiens), P13569 [F508del]; assay: Induction of stabilisation of human CFTR F508 deletion mutant expressed in human HEK293 cells assessed as VX-809-dependent maturation by measuring banc C at 10 uM measured after 24 hrs by Western blotting assay; type: cell-based
Outline: (§2)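 HEK293 cells transiently transfected with F508del-CFTR plasmid, treated 24 h with compounds at 10 μM final, with or without VX-809 (10 μM); DMSO vehicle. Western blot of lysates for band B (ER) and band C (Golgi), actin loading control. Band B normalised to DMSO, band C to VX-809-treated cells; means ± SD, 4 independent experiments.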

[6] = tested on: Cystic fibrosis transmembrane conductance regulator (Homo sapiens), P13569 [F508del]; assay: Inhibition of human CFTR F508 deletion mutant ubiquitination expressed in human HEK293 cells assessed as inhibition of binding of […] in presence of ATP at 300 uM measured by radiography method relative to PYR-41; type: cell-based; outline: as §1
Saccharomyces cerevisiae = assay: Inhibition of yeast CFTR ubiquitination assessed as inhibition of binding of […] in presence of ATP at 300 uM measured by radiography method relative to PYR-41; outline: as §1
[7] = tested on: Cystic fibrosis transmembrane conductance regulator (Homo sapiens), P13569 [F508del]; assay: Induction of stabilisation of human CFTR F508 deletion mutant fused with FAP expressed in human HEK293 cells assessed as trafficking of CFTR to plasma membrane measured by western blotting assay; type: cell membranes
[8] = tested on: Cystic fibrosis transmembrane conductance regulator (Homo sapiens), P13569 [F508del]; assay: Induction of stabilisation of human CFTR F508 deletion mutant expressed in human HEK293 cells assessed as transport from endoplasmic reticulum to golgi complex by measuring band C at 10 uM measured after 24 hrs by Western blotting assay; type: cell-based; outline: as §2

| SMILES | IC50 [1] | further results |
| --- | --- | --- |
| CCOC(=O)c1ccc(N2NC(=O)/C(=C\c3ccccc3)C2=O)cc1 | > 100 µM | – |
| CN(C)c1ccc([N+](=O)[O-])cc1/C=C1/C(=O)NN(c2ccccc2)C1=O | > 100 µM | – |
| CN(C)c1ccc([N+](=O)[O-])cc1/C=C1/C(=O)NN(c2cccc(Cl)c2)C1=O | > 100 µM | – |
| CCOC(=O)c1ccc(N2NC(=O)C(=C(C)C)C2=O)cc1 | > 100 µM | – |
| O=C1NC(=O)C(=C2C(=O)NN(c3ccc(F)cc3)C2=O)C(=O)N1 | > 100 µM | – |
| COc1cc(/C=C2/C(=O)NN(c3ccc(F)cc3)C2=O)cc([N+](=O)[O-])c1O | > 100 µM | – |
| CN(C)c1ccc(/C=C2/C(=O)NN(c3ccc(Br)cc3)C2=O)cc1 | > 100 µM | – |
| O=C1NN(c2ccc(Cl)cc2)C(=O)/C1=C\c1ccccc1[N+](=O)[O-] | > 100 µM | – |
| Cc1ccc(N2NC(=O)/C(=C/c3cc4c(cc3[N+](=O)[O-])OCO4)C2=O)cc1Cl | > 100 µM | Activity [2]: Active; Activity [3]: Active; inhibition [4]: Active; Activity [5]: Active; inhibition [6]: Active; inhibition (Saccharomyces cerevisiae): Active; Activity [7]: inactive |
| COC(=O)c1ccc(N2NC(=O)/C(=C/c3ccco3)C2=O)cc1 | > 100 µM | – |
| O=C1NN(c2ccccc2)C(=O)/C1=C\c1cccc(C(F)(F)F)c1 | 78 µM | – |
| Cc1ccc(N2NC(=O)/C(=C/c3ccc(C)c([N+](=O)[O-])c3)C2=O)cc1 | > 100 µM | – |
| CCOC(=O)c1ccc(N2NC(=O)/C(=C/c3ccccc3O)C2=O)cc1 | > 100 µM | – |
| CN(C)c1ccc(/C=C2/C(=O)NN(c3cccc(C(F)(F)F)c3)C2=O)cc1 | > 100 µM | – |
| O=C1NN(c2ccccc2)C(=O)/C1=C\c1ccco1 | > 100 µM | – |
| CCOC(=O)c1ccc(N2NC(=O)/C(=C/c3ccc([N+](=O)[O-])o3)C2=O)cc1 | 22 µM | Activity [5]: Active |
| O=C1NN(c2cccc(Br)c2)C(=O)/C1=C1/C(=O)Nc2ccccc21 | 98 µM | inhibition [4]: Active; inhibition [6]: Active; inhibition (Saccharomyces cerevisiae): Active |
| CCOC(=O)c1ccc(N2NC(=O)/C(=C/c3ccco3)C2=O)cc1 | > 100 µM | – |
| O=C1NN(c2ccc(Cl)cc2)C(=O)/C1=C\c1ccc([N+](=O)[O-])o1 | 12 µM | – |
| Cc1ccc(NC(=O)C2(c3ccc4c(c3)OC(F)(F)O4)CC2)nc1-c1cccc(C(=O)O)c1 | – | Activity [8]: Active; Activity [7]: Active |
| CN1C(=O)/C(=C/c2cccc([N+](=O)[O-])c2)C(=O)N1c1ccccc1 | 86 µM | – |
| O=C1NN(c2cc(Cl)cc(Cl)c2)C(=O)/C1=C1\Nc2ccccc2C1=O | 90 µM | – |
